Experimental data as given in article PMC4322771 (Biopolymers, 2008).
Ends that are not written are not given here.

Legend:
[1] = system: Gal4(1–148)+KBP 2.20-mediated transcription; test: Competitive inhibition, firefly luciferase reporter assay in HeLa cells; format: cell-based; conditions: 0 → 20 μM, activity measured 40 h after compound addition
[2] = target: murine CBP KIX domain (CBP(586–672)) (Mus musculus, UniProt P45481); test: Fluorescence polarization binding to CBP KIX domain
Method in brief: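 Test compounds carried a fluorescein label at the amino terminus and were held at a constant concentration. Each was incubated at 25°C with increasing concentrations of exogenously expressed murine CBP KIX domain (residues 586–672). Fluorescence polarization was read at each protein concentration. Dissociation constants were obtained by Levenberg-Marquardt least-squares fitting of the binding data.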

murine CBP KIX domain (CBP(586–672)), sequence (P45481 586-672): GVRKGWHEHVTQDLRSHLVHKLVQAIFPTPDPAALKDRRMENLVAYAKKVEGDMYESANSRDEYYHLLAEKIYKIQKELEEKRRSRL

Substance | Inhibitory activity on KBP 2.20-mediated transcription (in words) [1] | Fold lower dissociation constant for the KIX domain relative to KBP 1.66 [2]
SRAVRELLFGS | no impact | –
SWAVYELLFGS-NH2 (C-terminus assumed) [KBP 2.20] | little or no inhibitory activity | ~ 3 fold
